Measurements published in ChEMBL document CHEMBL4004822, “Thienopyrimidinone Based Sirtuin-2 (SIRT2)-Selective Inhibitors Bind in the Ligand Induced Selectivity Pocket” (J Med Chem, 2017).

Tests used:
[1] = target: T1, NAD-dependent protein deacetylase sirtuin-2 (Homo sapiens, UniProt Q8IXJ6); experiment: (§1) Inhibition of recombinant human C-terminal His-tagged SIRT2 (50 to 389 end residues) expressed in Escherichia coli using p53 derived (379 to 382 residues) fluorogenic peptide substrate RHKK(Ac)-AMC preincubated for 10 mins followed by substrate addition in presence of NAD+ by fluorescence assay
T1 sequence (Q8IXJ6 whole entry): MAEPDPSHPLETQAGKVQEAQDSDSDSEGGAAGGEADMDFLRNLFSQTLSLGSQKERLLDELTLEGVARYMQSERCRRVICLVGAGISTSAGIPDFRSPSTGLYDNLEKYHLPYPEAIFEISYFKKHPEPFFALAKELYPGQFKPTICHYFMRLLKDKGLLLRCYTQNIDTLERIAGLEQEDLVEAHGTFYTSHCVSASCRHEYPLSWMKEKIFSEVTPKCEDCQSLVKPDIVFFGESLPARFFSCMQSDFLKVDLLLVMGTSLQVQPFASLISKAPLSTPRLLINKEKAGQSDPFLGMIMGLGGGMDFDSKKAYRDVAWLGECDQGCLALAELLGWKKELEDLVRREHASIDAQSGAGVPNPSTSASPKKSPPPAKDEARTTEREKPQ
In short: (§2)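 Two-step fluorogenic assay with p53 379–382 RHKK(Ac)-AMC. Compound (from 10 mM DMSO stock) preincubated ~10 min with human SIRT before substrate addition. Developer then releases fluorophore, read at ex 360/em 460 nm.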

[2] = target: T2, NAD-dependent protein deacetylase sirtuin-2 (Homo sapiens) (UniProt Q8IXJ6); experiment: as §1, with “coli at 10 uM” for “coli”, “assay relative to control” for “assay”; in short: as §2
T2 sequence (whole entry): T1 sequence (Q8IXJ6 whole entry)

Row | SMILES | IC50 [1] | inhibition [2]
1 | COc1ccc(CNC2CCc3c(sc4ncn(Cc5c(OC)ccc6ccccc56)c(=O)c34)C2)cn1 (configuration not stated) | 1.9 µM | 83%
2 | O=c1c2c3c(sc2ncn1Cc1ccc2ccccc2c1)CC(NCc1ccccc1)CC3 (configuration not stated) | 5.45 µM | 71%
3 | COc1ccc(CNC2CCc3c(sc4ncn(Cc5ccc6ccccc6c5)c(=O)c34)C2)cn1 (configuration not stated) | 10.2 µM | 76%
4 | COc1ccc2ccccc2c1Cn1cnc2sc3c(c2c1=O)CCC(NC1CCCC1)C3 (configuration not stated) | 1.18 µM | 99%
5 | COc1ccc2ccccc2c1Cn1cnc2sc3c(c2c1=O)CCC(NCC1CCCCC1)C3 (configuration not stated) | 1.65 µM | 97%
6 | COc1ccc2ccccc2c1Cn1cnc2sc3c(c2c1=O)CCC(NCc1cccc(F)c1)C3 (configuration not stated) | 4.07 µM | 73%
7 | O=c1c2c3c(sc2ncn1Cc1cccc2ccccc12)CC(NCC1CCCO1)CC3 (configuration not stated) | 12.5 µM | 67%
8 | O=c1c2c3c(sc2ncn1Cc1cccc(-c2ccccc2)c1)CC(NC1CCOCC1)CC3 (configuration not stated) | 1.74 µM | 93%
9 | O=c1c2c3c(sc2ncn1Cc1ccc2ccccc2c1)CC(NCc1ccncc1)CC3 (configuration not stated) | 3.14 µM | 92%
10 | COc1ccccc1CNC1CCc2c(sc3ncn(Cc4ccc5ccccc5c4)c(=O)c23)C1 (configuration not stated) | 4.22 µM | 75%
11 | O=c1c2c3c(sc2ncn1Cc1cccc2cccnc12)CC(NCc1ccccn1)CC3 (configuration not stated) | 2.61 µM | 87%
12 | O=c1c2c3c(sc2ncn1Cc1cccc(-c2ccccc2)c1)CC(NCCN1CCOCC1)CC3 (configuration not stated) | 3.14 µM | 77%
13 | COc1ccc2ccccc2c1Cn1cnc2sc3c(c2c1=O)CCC(NC1CCOCC1)C3 (configuration not stated) | 1.11 µM | 96%
14 | COc1ccc2ccccc2c1Cn1cnc2sc3c(c2c1=O)CCC(NCc1ccco1)C3 (configuration not stated) | 5.24 µM | 78%
15 | O=c1c2c3c(sc2ncn1Cc1cccc2cccnc12)CC(NCC1CCCCC1)CC3 (configuration not stated) | 2.43 µM | 94%
16 | O=c1c2c3c(sc2ncn1Cc1ccc2ccccc2c1)CC(NCc1cncnc1)CC3 (configuration not stated) | 5.3 µM | 88%
17 | O=c1c2c3c(sc2ncn1Cc1cccc(-c2ccccc2)c1)CC(NCC1CCOC1)CC3 (configuration not stated) | 2.58 µM | 91%
18 | Cc1nn(C)c(C)c1CNC1CCc2c(sc3ncn(Cc4ccc5ccccc5c4)c(=O)c23)C1 (configuration not stated) | 7.43 µM | 87%
19 | O=c1c2c3c(sc2ncn1Cc1ccc2ccccc2c1)CC(NCC1CCCO1)CC3 (configuration not stated) | 13.1 µM | 71%
20 | COc1ccc2ccccc2c1Cn1cnc2sc3c(c2c1=O)CCC(NCc1c(C)noc1C)C3 (configuration not stated) | 4 µM | 87%
21 | COc1ccc(CNC2CCc3c(sc4ncn(Cc5cccc6cccnc56)c(=O)c34)C2)cc1 (configuration not stated) | 1.83 µM | 95%

Row | SMILES | IC50 [1] | inhibition [2]
22 | COc1ccc2ccccc2c1Cn1cnc2sc3c(c2c1=O)CCC(NCc1c(C)nn(C)c1C)C3 (configuration not stated) | 5.11 µM | 94%
23 | COc1ccc2ccccc2c1Cn1cnc2sc3c(c2c1=O)CCC(NCCc1ccncc1)C3 (configuration not stated) | 2.75 µM | 95%
24 | O=c1c2c3c(sc2ncn1Cc1cccc2cccnc12)CC(Nc1ccc(F)cc1)CC3 (configuration not stated) | 0.97 µM | 90%
25 | COc1ccc2ccccc2c1Cn1cnc2sc3c(c2c1=O)CCC(NCc1ccccc1)C3 (configuration not stated) | 21.1 µM | 
26 | COc1cccc(CNC2CCc3c(sc4ncn(Cc5c(OC)ccc6ccccc56)c(=O)c34)C2)c1 (configuration not stated) | 1.9 µM | 
27 | COc1ccc(NC2CCc3c(sc4ncn(Cc5cccc6ccccc56)c(=O)c34)C2)cc1 (configuration not stated) |  | 52%
28 | O=c1c2c3c(sc2ncn1Cc1cccc(-c2ccccc2)c1)CC(NCc1cccs1)CC3 (configuration not stated) |  | 66%
29 | COc1ccc2ccccc2c1Cn1cnc2sc3c(c2c1=O)CCC(Nc1cccc(C)c1)C3 (configuration not stated) |  | 27%
30 | COCCNC1CCc2c(sc3ncn(Cc4c(OC)ccc5ccccc45)c(=O)c23)C1 (configuration not stated) |  | 44%
31 | COc1ccccc1NC1CCc2c(sc3ncn(Cc4cccc(-c5ccccc5)c4)c(=O)c23)C1 (configuration not stated) |  | 26%
32 | COc1cccc(CNC2CCc3c(sc4ncn(Cc5ccc6ccccc6c5)c(=O)c34)C2)c1 (configuration not stated) |  | 51%
33 | COc1cccc(Cn2cnc3sc4c(c3c2=O)CCC(NCc2ccco2)C4)c1 (configuration not stated) |  | 33%
34 | COc1cccc(Cn2cnc3sc4c(c3c2=O)CCC(NCc2ccccc2Cl)C4)c1 (configuration not stated) |  | 68%
35 | Cc1ccc(NC2CCc3c(sc4ncn(Cc5ccc6ccccc6c5)c(=O)c34)C2)cc1 (configuration not stated) |  | 29%
36 | N#Cc1ccc(CNC2CCc3c(sc4ncn(Cc5ccc6ccccc6c5)c(=O)c34)C2)cc1 (configuration not stated) |  | 67%
37 | COc1ccc2ccccc2c1Cn1cnc2sc(CCNCc3ccc(C#N)cc3)c(C)c2c1=O |  | 51%
38 | COc1cccc(Cn2cnc3sc4c(c3c2=O)CCC(NCc2cncnc2)C4)c1 (configuration not stated) |  | 18%
39 | Cc1cccc(NC2CCc3c(sc4ncn(Cc5cccc6ccccc56)c(=O)c34)C2)c1 (configuration not stated) |  | 41%
40 | N#Cc1ccc(CNC2CCc3c(sc4ncn(Cc5cccc(-c6ccccc6)c5)c(=O)c34)C2)cc1 (configuration not stated) |  | 75%
41 | COc1cccc(Cn2cnc3sc4c(c3c2=O)CCC(NCC2CCCO2)C4)c1 (configuration not stated) |  | 3%
42 | O=c1c2c3c(sc2ncn1Cc1cccc2cccnc12)CC(NC1CCOCC1)CC3 (configuration not stated) |  | 51%

Row | SMILES | IC50 [1] | inhibition [2]
43 | COc1ccccc1CCNC1CCc2c(sc3ncn(Cc4cccc(-c5ccccc5)c4)c(=O)c23)C1 (configuration not stated) |  | 65%
44 | COc1ccc2ccccc2c1Cn1cnc2sc(CCNCC3CCOC3)c(C)c2c1=O (configuration not stated) |  | 65%
45 | Cc1nn(C)c(C)c1CNC1CCc2c(sc3ncn(Cc4cccc5cccnc45)c(=O)c23)C1 (configuration not stated) |  | 74%
46 | COc1cccc(CNC2CCc3c(sc4ncn(Cc5cccc6ccccc56)c(=O)c34)C2)c1 (configuration not stated) |  | 59%
47 | COCCNC1CCc2c(sc3ncn(Cc4ccc5ccccc5c4)c(=O)c23)C1 (configuration not stated) |  | 45%
48 | COc1cccc(NC2CCc3c(sc4ncn(Cc5ccc(OC)c6ccccc56)c(=O)c34)C2)c1 (configuration not stated) |  | 25%
49 | COc1ccc(NC2CCc3c(sc4ncn(Cc5ccc(OC)c6ccccc56)c(=O)c34)C2)cc1 (configuration not stated) |  | 41%
50 | COc1ccc(Cn2cnc3sc4c(c3c2=O)CCC(NCC2CCOC2)C4)c2ccccc12 (configuration not stated) |  | 70%
51 | O=c1c2c3c(sc2ncn1Cc1cccc2ccccc12)CC(NCc1cccc(Cl)c1)CC3 (configuration not stated) |  | 60%
52 | COc1cccc(CNC2CCc3c(sc4ncn(Cc5ccccc5)c(=O)c34)C2)c1 (configuration not stated) |  | 48%
53 | O=c1c2c3c(sc2ncn1Cc1ccccc1)CC(NCc1ccco1)CC3 (configuration not stated) |  | 33%
54 | O=c1c2c3c(sc2ncn1Cc1ccc2ccccc2c1)CC(NCCN1CCOCC1)CC3 (configuration not stated) |  | 47%
55 | COc1ccc2ccccc2c1Cn1cnc2sc(CCN(C)C)c(C)c2c1=O |  | 30%
56 | O=c1c2c3c(sc2ncn1Cc1cccc2ccccc12)CC(NC1CCCc2ccccc21)CC3 (configuration not stated) |  | 51%
57 | CC(=O)NCCNC1CCc2c(sc3ncn(Cc4cccc(-c5ccccc5)c4)c(=O)c23)C1 (configuration not stated) |  | 65%
58 | O=c1c2c3c(sc2ncn1Cc1cccc(-c2ccccc2)c1)CC(Nc1ccc2c(c1)OCO2)CC3 (configuration not stated) |  | 33%
59 | COc1ccc(CNC2CCc3c(sc4ncn(Cc5cccc(OC)c5)c(=O)c34)C2)cc1 (configuration not stated) |  | 71%
60 | COc1ccccc1CCNC1CCc2c(sc3ncn(Cc4cccc5cccnc45)c(=O)c23)C1 (configuration not stated) |  | 63%
61 | COc1ccccc1Cn1cnc2sc3c(c2c1=O)CCC(NCc1c(C)nn(C)c1C)C3 (configuration not stated) |  | 37%
62 | COc1cccc(Cn2cnc3sc4c(c3c2=O)CCC(NCc2ccc(OC)nc2)C4)c1 (configuration not stated) |  | 28%
63 | O=c1c2c3c(sc2ncn1Cc1cccc2ccccc12)CC(Nc1ccc(F)cc1)CC3 (configuration not stated) |  | 50%
